This note sets out measurements from ChEMBL document CHEMBL1154157, “Synthesis, structure and structure-activity relationship analysis of 3-tert-butoxycarbonyl-2-arylthiazolidine-4-carboxylic acid derivatives as potential antibacterial agents” (Eur J Med Chem, 2009).

What all share (format): functional, organism-based
The subject of assay [1] is Pseudomonas aeruginosa. The experiment in a line: Antibacterial activity against Pseudomonas aeruginosa ATCC 13525 after 24 hrs by MTT method. Conditions: ATCC 13525, 24 h. In a few lines: (§1)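 Broth assay in Mueller-Hinton liquid medium. Compounds dissolved in DMSO (stock 50 μg/mL) and serially diluted into the medium. Inoculum approx. 10^5 cfu/mL, incubated 37 °C for 24 h. Afterwards MTT (2 mg/mL in 0.01 mol/L PBS, pH 7.4) added, 4-5 h at room temperature. Dye extracted with isopropanol containing 5% 1 mol/L HCl for 12 h, OD read at 570 nm. IC50 derived colorimetrically.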

The subject of assay [2] is Staphylococcus aureus. The experiment in a line: Antibacterial activity against Staphylococcus aureus ATCC 6538 after 24 hrs by MTT method. The following applies: ATCC 6538, 24 h. In a few lines: as §1
A general note: Tetrazolium dyes change colour on reduction, which living cells bring about.

The test system of assay [3] is Escherichia coli. The experiment in a line: Antibacterial activity against Escherichia coli ATCC 35218 after 24 hrs by MTT method. The following applies: ATCC 35218, 24 h. Summed up:
as §1

Assay [4] deals with Bacillus subtilis. The experiment in a line: Antibacterial activity against Bacillus subtilis ATCC 6633 after 24 hrs by MTT method. Conditions: ATCC 6633, 24 h. Summed up: as §1

SMILES strings stand for the structures. ≈ marks a conversion by molar mass, not a printed value.

For orientation: IC50 means the concentration that gives 50% inhibition. Low values mean greater potency in that assay, high ones weaker potency in that assay.

On to `O=C(O)[C@@H]1CSC(c2ccccc2)N1` (mixture of isomers), for which the IC50 in assay [1] is greater than 50 µg/mL; in assay [2] it was 12.5 µg/mL; in assay [3] it was 25 µg/mL; in assay [4], 3.12 µg/mL.

For the compound `O=C(O)[C@@H]1CSC(c2cc(Cl)ccc2O)N1` (mixture of isomers), the IC50 in assay [1] was 3.12 µg/mL; in assay [2] it was 6.25 µg/mL; in assay [3] it was 12.5 µg/mL; in assay [4], 12.5 µg/mL.

As for `CC(C)(C)OC(=O)N1C(c2cc(Cl)ccc2O)SC[C@H]1C(=O)O` (mixture of isomers), the IC50 in assay [1] was 0.39 µg/mL; in assay [2], 1.56 µg/mL; in assay [3], 1.56 µg/mL; in assay [4], 1.56 µg/mL.

Turning to `CC(C)(C)OC(=O)N1C(c2ccc(O)cc2)SC[C@H]1C(=O)O` (mixture of isomers), the IC50 in assay [1] is 0.39 µg/mL; in assay [2] it was 3.12 µg/mL; in assay [3], 0.78 µg/mL; in assay [4], 0.39 µg/mL.

On to `CC(C)(C)OC(=O)N1C(c2cc(Br)ccc2O)SC[C@H]1C(=O)O` (mixture of isomers), for which the IC50 in assay [1] stood at 0.78 µg/mL; in assay [2], 1.56 µg/mL; in assay [3] it was 1.56 µg/mL; in assay [4], 1.56 µg/mL.

Regarding `CC(C)(C)OC(=O)N1C(c2cc(C(C)(C)C)c(O)c(C(C)(C)C)c2)SC[C@H]1C(=O)O` (mixture of isomers), the IC50 in assay [1] came out at 0.39 µg/mL; in assay [2], 1.56 µg/mL; in assay [3], 0.69 µg/mL; in assay [4], 0.39 µg/mL.

`O=C(O)[C@@H]1CSC(c2cc(Br)ccc2O)N1` (mixture of isomers): the concentration for half-maximal inhibition (IC50) is 6.25 µg/mL in assay [1], 12.5 µg/mL in assay [2], 25 µg/mL in assay [3] and 12.5 µg/mL in assay [4].

As to `COc1ccc(C2SC[C@@H](C(=O)O)N2C(=O)OC(C)(C)C)cc1` (mixture of isomers), the IC50 in assay [1] was determined as 0.39 µg/mL; in assay [2], 1.56 µg/mL; in assay [3] it was 0.78 µg/mL; in assay [4], 3.12 µg/mL.

As to `O=C(O)[C@@H]1CSC(c2cc(F)ccc2O)N1` (mixture of isomers), the IC50 was 1.56 µg/mL in assay [1], 6.25 µg/mL in assay [2], 12.5 µg/mL in assay [3] and 3.12 µg/mL in assay [4].

For the compound `CC(C)(C)OC(=O)N1C(c2ccc(Br)cc2)SC[C@H]1C(=O)O` (mixture of isomers), the IC50 in assay [1] came out at 0.39 µg/mL; in assay [2] it was 3.12 µg/mL; in assay [3] it was 0.39 µg/mL; in assay [4], 3.12 µg/mL.

For the compound `CC(C)(C)OC(=O)N1C(c2cc(F)ccc2O)SC[C@H]1C(=O)O` (mixture of isomers), the IC50 was 0.195 µg/mL in assay [1], 0.39 µg/mL in assay [2], 0.78 µg/mL in assay [3] and 0.39 µg/mL in assay [4].

In the case of `CC(C)(C)c1cc(C2N[C@H](C(=O)O)CS2)cc(C(C)(C)C)c1O` (mixture of isomers), the IC50 in assay [1] came to 25 µg/mL; in assay [2] it was 12.5 µg/mL; in assay [3] it was 25 µg/mL; in assay [4], 25 µg/mL.

On to `CC(C)(C)OC(=O)N1C(c2ccccc2)SC[C@H]1C(=O)O` (mixture of isomers), for which the IC50 came to 0.78 µg/mL in assay [1], 0.78 µg/mL in assay [2], 0.39 µg/mL in assay [3] and 3.12 µg/mL in assay [4].

Take `COc1ccc(C2N[C@H](C(=O)O)CS2)cc1` (mixture of isomers): the IC50 in assay [1] is greater than 50 µg/mL; in assay [2] it was 25 µg/mL; in assay [3], greater than 50 µg/mL; in assay [4], 12.5 µg/mL.

For the compound `CC(C)(C)OC(=O)N1C(c2cc(Br)cc(Br)c2O)SC[C@H]1C(=O)O` (mixture of isomers), the half-inhibitory concentration (IC50) in assay [1] was determined as 0.39 µg/mL; in assay [2] it was 1.56 µg/mL; in assay [3] it was 0.78 µg/mL; in assay [4], 3.12 µg/mL.

With `O=C(O)[C@@H]1CSC(c2ccc(O)cc2)N1` (mixture of isomers), the IC50 in assay [1] is 25 µg/mL; in assay [2] it was greater than 50 µg/mL; in assay [3], greater than 50 µg/mL; in assay [4] it was 25 µg/mL.

Consider `O=C(O)[C@@H]1CSC(c2cc(Br)cc(Br)c2O)N1` (mixture of isomers), for which the IC50 in assay [1] was 25 µg/mL; in assay [2] it was greater than 50 µg/mL; in assay [3], 12.5 µg/mL; in assay [4] it was 12.5 µg/mL.

For the compound `NC[C@H]1O[C@H](O[C@H]2[C@H](O)[C@@H](O[C@H]3O[C@H](CO)[C@@H](O)[C@H](N)[C@H]3O)[C@H](N)C[C@@H]2N)[C@H](N)[C@@H](O)[C@@H]1O` [BEKANAMYCIN], the IC50 in assay [1] stood at 3.12 µg/mL (≈ 6.46 µM); in assay [2], 1.56 µg/mL (≈ 3.23 µM); in assay [3] it was 3.12 µg/mL (≈ 6.46 µM); in assay [4] it was 0.39 µg/mL (≈ 0.807 µM).

For the compound `CC1(C)S[C@@H]2[C@H](NC(=O)Cc3ccccc3)C(=O)N2[C@H]1C(=O)O` [PENICILLIN G], the IC50 in assay [1] turned out to be 6.25 µg/mL (≈ 18.7 µM); in assay [2] it was 1.56 µg/mL (≈ 4.67 µM); in assay [3], 6.25 µg/mL (≈ 18.7 µM); in assay [4] it was 1.56 µg/mL (≈ 4.67 µM).
